Results published in ChEMBL document CHEMBL1781887, “Sulfoximine-substituted trifluoromethylpyrimidine analogs as inhibitors of proline-rich tyrosine kinase 2 (PYK2) show reduced hERG activity” (Bioorg Med Chem Lett, 2009).
Blank lines part the entries; values can stand above or below the molecule they belong to.

Columns and labels:
MDCK = assay: (§1) Apparent permeability from apical to basolateral side of MDCK cells; assay type: ADME, cell-based, Canis lupus familiaris; conditions: dog
Procedure, shortened: (§2)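 Madin–Darby canine kidney cell monolayers. Permeability measured in the apical-to-basolateral direction and reported as Papp.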

[1] = molecular target: T1, Protein-tyrosine kinase 2-beta (Homo sapiens, UniProt Q14289); assay: Inhibition of PYK2 assessed as reduction in peptide substrate phosphorylation by fluorimetric method
T1 sequence (Q14289 whole entry): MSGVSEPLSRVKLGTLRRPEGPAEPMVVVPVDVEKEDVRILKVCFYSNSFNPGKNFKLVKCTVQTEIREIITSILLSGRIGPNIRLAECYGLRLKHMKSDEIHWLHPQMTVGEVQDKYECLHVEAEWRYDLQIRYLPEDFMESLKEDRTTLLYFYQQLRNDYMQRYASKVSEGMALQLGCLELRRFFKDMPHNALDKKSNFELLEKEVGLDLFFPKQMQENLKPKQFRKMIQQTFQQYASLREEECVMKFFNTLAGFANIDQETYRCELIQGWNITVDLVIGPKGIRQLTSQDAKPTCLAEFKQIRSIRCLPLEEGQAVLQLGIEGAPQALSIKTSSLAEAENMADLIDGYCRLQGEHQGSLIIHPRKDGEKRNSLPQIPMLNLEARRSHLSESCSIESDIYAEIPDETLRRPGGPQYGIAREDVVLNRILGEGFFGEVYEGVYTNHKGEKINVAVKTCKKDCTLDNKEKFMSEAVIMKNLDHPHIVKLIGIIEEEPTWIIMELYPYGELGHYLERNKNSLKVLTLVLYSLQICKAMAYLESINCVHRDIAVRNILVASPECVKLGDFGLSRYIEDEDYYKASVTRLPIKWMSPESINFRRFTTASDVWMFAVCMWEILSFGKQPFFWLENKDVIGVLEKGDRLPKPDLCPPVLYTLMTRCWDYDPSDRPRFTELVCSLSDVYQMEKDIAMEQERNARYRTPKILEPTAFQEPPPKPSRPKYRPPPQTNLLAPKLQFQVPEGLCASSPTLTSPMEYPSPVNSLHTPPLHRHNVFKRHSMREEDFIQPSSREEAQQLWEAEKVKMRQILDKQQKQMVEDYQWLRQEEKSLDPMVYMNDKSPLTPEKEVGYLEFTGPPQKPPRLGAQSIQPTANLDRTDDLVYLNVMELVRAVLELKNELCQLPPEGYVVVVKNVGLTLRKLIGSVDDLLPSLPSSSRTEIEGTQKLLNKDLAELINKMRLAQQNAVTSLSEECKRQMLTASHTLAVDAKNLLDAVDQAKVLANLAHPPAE

[2] = molecular target: T1, Protein-tyrosine kinase 2-beta; assay: Inhibition of PYK2 by PYK2-LI-COR cellular assay
[3] = Hepatic extraction ratio in human liver microsomes; assay type: ADME, Microsome; conditions: read-out: ERH
[4] = as §1; assay type: ADME, cell-based, Canis lupus familiaris; conditions: dog; procedure, shortened: as §2
hERG (KCNH2) = hERG (KCNH2) (Homo sapiens, UniProt Q12809); assay: Inhibition of [3H]dofetilide binding to human ERG expressed in HEK293 cells at 10 uM; assay type: cell-based; conditions: HEK293 cells that express human ERG, probe [3H]dofetilide
Sequence of hERG (KCNH2) (Q12809 whole entry): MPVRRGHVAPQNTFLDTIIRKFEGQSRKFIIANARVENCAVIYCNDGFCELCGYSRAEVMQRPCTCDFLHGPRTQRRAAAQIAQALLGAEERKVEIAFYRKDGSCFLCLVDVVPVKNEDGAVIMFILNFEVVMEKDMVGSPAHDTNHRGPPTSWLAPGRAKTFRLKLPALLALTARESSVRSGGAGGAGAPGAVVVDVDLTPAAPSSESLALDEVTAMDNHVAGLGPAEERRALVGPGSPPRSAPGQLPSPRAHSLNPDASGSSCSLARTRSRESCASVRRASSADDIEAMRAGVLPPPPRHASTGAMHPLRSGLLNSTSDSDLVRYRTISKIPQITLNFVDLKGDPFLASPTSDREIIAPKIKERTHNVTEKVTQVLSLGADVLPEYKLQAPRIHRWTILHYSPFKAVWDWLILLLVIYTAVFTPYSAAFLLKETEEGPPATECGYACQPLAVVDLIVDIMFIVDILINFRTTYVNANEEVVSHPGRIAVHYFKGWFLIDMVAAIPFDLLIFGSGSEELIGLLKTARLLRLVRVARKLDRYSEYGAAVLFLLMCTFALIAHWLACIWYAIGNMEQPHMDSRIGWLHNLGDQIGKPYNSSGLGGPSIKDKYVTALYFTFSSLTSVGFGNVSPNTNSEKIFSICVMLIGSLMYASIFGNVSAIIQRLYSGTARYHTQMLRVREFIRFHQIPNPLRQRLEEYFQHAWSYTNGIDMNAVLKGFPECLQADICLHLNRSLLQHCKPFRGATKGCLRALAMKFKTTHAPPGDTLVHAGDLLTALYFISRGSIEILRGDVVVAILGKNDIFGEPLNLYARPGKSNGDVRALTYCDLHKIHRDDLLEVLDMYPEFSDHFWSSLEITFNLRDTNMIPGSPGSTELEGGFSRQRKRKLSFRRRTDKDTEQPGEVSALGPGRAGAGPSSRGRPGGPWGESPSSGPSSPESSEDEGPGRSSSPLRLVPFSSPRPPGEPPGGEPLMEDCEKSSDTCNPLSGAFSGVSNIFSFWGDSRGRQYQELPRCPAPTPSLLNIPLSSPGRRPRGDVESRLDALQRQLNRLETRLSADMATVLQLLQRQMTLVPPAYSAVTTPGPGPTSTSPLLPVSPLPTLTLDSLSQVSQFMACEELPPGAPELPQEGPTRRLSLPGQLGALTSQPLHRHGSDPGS

[5] = Clearance in Sprague-Dawley rat at 1 mg/kg, iv; assay type: ADME, organism-based; parameters: dose 1 mg/kg, route intravenous; conditions: in vivo
Procedure, shortened: (§3)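 Sprague–Dawley rats given 1.0 mg/kg iv. CL and Vdss obtained by non-compartmental fit of the plasma concentration–time profiles. Values are means of two experiments.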

[6] = Fraction unbound in rat plasma at 1 ug/mL; assay type: ADME, cell-free
Procedure, shortened: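 Rat plasma protein binding measured in vivo at a drug concentration of 1 μg/mL. Result expressed as fraction unbound (fu).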

[7] = Lipophilicity, log D of the compound at pH 7.4; assay type: physicochemical; conditions: buffer
[8] = Mean residence time in Sprague-Dawley rat; assay type: ADME, organism-based; conditions: in vivo
[9] = Volume of distribution at steady state in Sprague-Dawley rat at 1 mg/kg, iv; assay type: ADME, organism-based; parameters: dose 1 mg/kg, route intravenous; conditions: in vivo, read-out: Vdss; procedure, shortened: as §3
[10] = Cmax in Sprague-Dawley rat at 10 mg/kg, po; assay type: ADME, organism-based; parameters: dose 10 mg/kg, route oral; conditions: in vivo
Procedure, shortened: (§4)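 Sprague–Dawley rats given a single 10 mg/kg oral dose. Cmax and AUCinf taken from the plasma concentration–time profile. Cave calculated as AUCinf divided by the dosing interval in h. Free concentration refers to the unbound fraction in plasma. Values are means of two experiments.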

[11] = AUC (infinity) in Sprague-Dawley rat at 10 mg/kg, po; assay type: ADME, organism-based; parameters: time infinity, dose 10 mg/kg, route oral; conditions: plasma; procedure, shortened: as §4
[12] = Oral bioavailability in Sprague-Dawley rat at 10 mg/kg, po; assay type: ADME, organism-based; conditions: in vivo
Rattus norvegicus = assay: Average free plasma concentration in Sprague-Dawley rat at 10 mg/kg, po; assay type: ADME, organism-based; parameters: dose 10 mg/kg, route oral; conditions: in vivo; procedure, shortened: as §4

Papp (MDCK): 8.3 ×10⁻⁶ cm/s
Compound: CCN=[S+](C)([O-])c1ccc(Nc2ncc(C(F)(F)F)c(N[C@@H]3CCC[C@H]3N(C)C)n2)cc1 (stereo in doubt; (S)-14b)

Papp (MDCK): 9.3 ×10⁻⁶ cm/s
Compound: CCN=[S+](C)([O-])c1ccc(Nc2ncc(C(F)(F)F)c(N[C@@H]3CCC[C@H]3N(C)C)n2)cc1 (stereo in doubt; (R)-14b)

Papp A→B [4]: 4.7 ×10⁻⁶ cm/s
Compound: CCN=[S+](C)([O-])c1ccc(Nc2ncc(C(F)(F)F)c(N[C@@H]3CCC[C@H]3N(C)C)n2)cc1 (mixture of isomers)
inhibition at 10 µM (hERG (KCNH2)): 5.9%

Papp A→B [4]: 4.4 ×10⁻⁶ cm/s
Compound: CN=[S+](C)([O-])c1ccc(Nc2ncc(C(F)(F)F)c(N[C@@H]3CCC[C@H]3N(C)C)n2)cc1 (mixture of isomers)

Papp (MDCK): 5.7 ×10⁻⁶ cm/s
Compound: CN=[S+](C)([O-])c1ccc(Nc2ncc(C(F)(F)F)c(N[C@@H]3CCC[C@H]3N(C)C)n2)cc1 (stereo in doubt; (R)-14a)

The remaining lines, values behind:

Compound: CC[S+]([O-])(=NC)c1ccc(Nc2ncc(C(F)(F)F)c(N[C@@H]3CCC[C@H]3N(C)C)n2)cc1 (stereo partly drawn)
IC50 [1]: 21 nM | IC50 [2]: 24 nM | hepatic extraction ratio [3]: 0.58 | Papp A→B [4]: 7.8 ×10⁻⁶ cm/s | inhibition at 10 µM (hERG (KCNH2)): 2%

Compound: CN(c1ccccc1CNc1nc(Nc2ccc3c(c2)CC(=O)N3)ncc1C(F)(F)F)S(C)(=O)=O
Papp A→B [4]: 9.2 ×10⁻⁶ cm/s | inhibition at 10 µM (hERG (KCNH2)): 41%

Compound: CN(C)[C@@H]1CCC[C@H]1Nc1nc(Nc2ccc(S(=O)(=O)NC3CC3)cc2)ncc1C(F)(F)F
Papp A→B [4]: 4.8 ×10⁻⁶ cm/s | inhibition at 10 µM (hERG (KCNH2)): 76%

Compound: CC(C)N=[S+](C)([O-])c1ccc(Nc2ncc(C(F)(F)F)c(N[C@@H]3CCC[C@H]3N(C)C)n2)cc1 (mixture of isomers)
IC50 [1]: 22 nM | IC50 [2]: 34 nM | hepatic extraction ratio [3]: 0.78 | Papp A→B [4]: 6.6 ×10⁻⁶ cm/s | inhibition at 10 µM (hERG (KCNH2)): 8.4%

Compound: CN(C)[C@@H]1CCC[C@H]1Nc1nc(Nc2ccc([S+](C)(=N)[O-])cc2)ncc1C(F)(F)F (mixture of isomers)
IC50 [1]: 65 nM | IC50 [2]: 320 nM | hepatic extraction ratio [3]: < 0.29 | Papp A→B [4]: 1 ×10⁻⁶ cm/s | inhibition at 10 µM (hERG (KCNH2)): 12%

Compound: CNS(=O)(=O)c1ccc(Nc2ncc(C(F)(F)F)c(N[C@@H]3CCC[C@H]3N(C)C)n2)cc1
Papp A→B [4]: 5.3 ×10⁻⁶ cm/s | inhibition at 10 µM (hERG (KCNH2)): 50%

Compound: CN(C)[C@@H]1CCC[C@H]1Nc1nc(Nc2ccc(S(C)(=O)=O)cc2)ncc1C(F)(F)F
Papp A→B [4]: 9.5 ×10⁻⁶ cm/s | clearance [5]: 42 mL/min/kg | fraction unbound at 1 ug/mL [6]: 0.3 | logD [7]: 1.5 | MRT [8]: 3.7 h | Vd [9]: 13 L/kg

Compound: CN=[S+](C)([O-])c1ccc(Nc2ncc(C(F)(F)F)c(N[C@@H]3CCC[C@H]3N(C)C)n2)cc1 (stereo in doubt; (S)-14a)
Papp (MDCK): 5.1 ×10⁻⁶ cm/s | clearance [5]: 74 mL/min/kg | fraction unbound at 1 ug/mL [6]: 0.36 | logD [7]: 1.7 | MRT [8]: 2.3 h | Vd [9]: 13 L/kg | Cmax [10]: 720 nM | AUC(0-inf) [11]: 5 µM·h | bioavailability [12]: 100% | Cp(f) (Rattus norvegicus): 76 nM
